What was measured:
[1] = Sildenafil pharmacokinetics in plasma; assay type: in vivo, human
How it was run: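 For the co-administered compound, plasma (EDTA K3) was drawn 3, 4, 6, 8, 12 and 24 h after test compound/placebo on days 13–15, with dosing at 2 h. Processing used a deuterated internal standard and methyl tert-butyl ether liquid-liquid extraction, then a validated LC assay. Samples were stored at −20 °C and analysed within 38 days. Log AUC(0–22) and Cmax went through ANOVA per dose; the test/placebo ratio was given with 90% CIs.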

[2] = tested on: healthy white male volunteers; experiment: Hemodynamic profile; assay type: in vivo, human
How it was run: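 Healthy men took test compound 10 mg or placebo once daily for 16 days, with a second test compound (25, 50, 100 mg) ~2 h later on days 13–15. After 15 min supine, seated then standing (2 min) SBP, DBP and HR were taken from 1.25 to ~5 h post-dose on days 0 and 12–15. Baseline was the mean of four seated pre-co-dose values. ANCOVA was run per dose; standing data were descriptive.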

healthy subjects = details: cited from earlier work
[3] = cited from earlier work
[4] = Vericiguat pharmacokinetics in plasma; assay type: in vivo, human
How it was run: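 Test compound was 10 mg once daily after breakfast. Lithium-heparin plasma was sampled pre-dose and at 0.5–15 h on days 12–15, plus 24 h on day 16. A labelled internal standard was added, then automated acetonitrile/ammonium acetate/formic acid precipitation and validated LC. QC accuracy was 93.88–101.33% and CV 1.24–2.58%; storage was −20 °C, analysis within 36 days. Log AUC(0–24) and Cmax were analysed by ANOVA (administration, subject).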

[5] = tested on: healthy white male volunteers; experiment: Safety and tolerability; assay type: in vivo, human
How it was run: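 Safety covered AEs, coded by MedDRA 19.0; an AE counted as treatment-emergent if it began or worsened from first dose to 30 days post-treatment, and investigators judged relatedness. Fasting haematology, chemistry, coagulation and urinalysis were collected at screening, pre-dose days 0 and 12–15, day 16 and follow-up. Vital signs and ECGs were taken after 15 min supine rest, pre-dose and 5.5 h post-dose (day 12 pre-dose only). All dosed subjects were included.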

[6] = tested on: patients with HF with reduced ejection fraction; details: vericiguat 10 mg once daily; cited from earlier work
[7] = tested on: patients with pulmonary arterial hypertension; details: 12 weeks, riociguat 1.0–2.5 mg with sildenafil 20 mg three times daily; cited from earlier work
[8] = ANCOVA, day 14, both groups + sildenafil 50 mg
[9] = during treatment with sildenafil, days 13–15
[10] = whole study, both groups also received sildenafil on days 13–15

Q: For CCCc1nn(C)c2c(=O)[nH]c(-c3cc(S(=O)(=O)N4CCN(C)CC4)ccc3OCC)nc12 [Sildenafil], which “Increase in sildenafil AUC(0–22), vericiguat group compared with placebo group” value ([1]; across sildenafil 25–100 mg) is on record?
A: 13–22%

Q: What about the “Increase in sildenafil Cmax, vericiguat group compared with placebo group” value ([1]; across sildenafil 25–100 mg) of the same molecule?
A: 14–20%

Q: What about the “Increase in sildenafil AUC(0–22) with co-administration of vericiguat” value ([1]; sildenafil 25 mg) of the same molecule?
A: 22.4%

Q: And the “Increase in sildenafil Cmax with co-administration of vericiguat” value (“Increase in sildenafil Cmax … of vericiguat” below) ([1]; sildenafil 25 mg)?
A: 14.2%

Q: What about the “Increase in sildenafil AUC(0–22) with co-administration of vericiguat” value ([1]; sildenafil 50 mg) of the same molecule?
A: 17.1%

Q: And the “Increase in sildenafil Cmax … of vericiguat” value ([1]; sildenafil 50 mg)?
A: 20.4%

Q: What about the “Increase in sildenafil AUC(0–22) with co-administration of vericiguat” value ([1]; sildenafil 100 mg) of the same molecule?
A: 13.0%

Q: And the “Increase in sildenafil Cmax … of vericiguat” value ([1]; sildenafil 100 mg)?
A: 17.1%

Q: And the “Time required to achieve the geometric mean Cmax of sildenafil” value ([1]; sildenafil 100 mg, day 15, co-administered with vericiguat)?
A: 2 h

Q: What about the “Time required to achieve the geometric mean Cmax of sildenafil” value ([1]; sildenafil 100 mg, day 15, with placebo) of the same molecule?
A: 1 h

Q: What about the “Increase in sildenafil exposure when co-administered with vericiguat” value ([1]; sildenafil 25–100 mg) of the same molecule?
A: ≤ 22%

Q: What about the “Dose dependency of BP-reducing effect” value ([2]; 25, 50, 100 mg, placebo group) of the same molecule?
A: no clear dose dependency

Q: And the “Mean decreases from baseline in BP” value ([2]; after single doses of sildenafil on days 13–15, placebo group)?
A: ≤ 5.3 mmHg

Q: What about the “Mean maximum decreases in BP” value ([2]; days 13–15, placebo group) of the same molecule?
A: ≤ 11.0 mmHg

Q: And the “Mean maximum decrease in DBP” value (healthy subjects; healthy volunteers)?
A: 5.3 mmHg

Q: And the “Mean maximum decrease in SBP” value (healthy subjects; healthy volunteers)?
A: 8.3 mmHg

Q: And the Terminal half-life [3]?
A: about 4 h

Q: And the “Time to achieve Cmax” value [3]?
A: 1 to 2 h

Q: For COC(=O)Nc1c(N)nc(-c2nn(Cc3ccccc3F)c3ncc(F)cc23)nc1N [Vericiguat], which “Change in seated HR, LS mean difference ‘vericiguat-placebo’” value ([2]; ANCOVA, day 13, both groups + sildenafil 25 mg) is on record?
A: 0.96 bpm

Q: And the “Change in seated HR, LS mean difference ‘vericiguat-placebo’” value [2, 8]?
A: 0.81 bpm

Q: And the “Change in seated SBP, LS mean difference ‘vericiguat-placebo’” value [2, 8]?
A: 1.36 mmHg

Q: And the “Change in seated HR, LS mean difference ‘vericiguat-placebo’” value ([2]; ANCOVA, day 15, both groups + sildenafil 100 mg)?
A: 1.38 bpm

Q: What about the “Maximum SBP when seated or standing” value ([2]; day 0) of the same molecule?
A: 143 mmHg

Q: What about the “Minimum SBP when standing” value ([2]; day 0) of the same molecule?
A: 97 mmHg

Q: And the “Standing HR” value ([2]; day 0)?
A: 54–108 bpm

Q: What about the “Maximum SBP when seated or standing” value ([2]; day 12) of the same molecule?
A: 141 mmHg

Q: What about the “Minimum SBP when standing” value ([2]; day 12) of the same molecule?
A: 93 mmHg

Q: And the “Standing HR” value ([2]; day 12)?
A: 53–102 bpm

Q: And the “Range of standing HR values” ([2]; day 13, with sildenafil 25 mg)?
A: 54–114 bpm

Q: And the “Range of standing HR values” ([2]; day 14, with sildenafil 50 mg)?
A: 54–119 bpm

Q: What about the “Range of standing HR values” ([2]; day 15, with sildenafil 100 mg) of the same molecule?
A: 53–127 bpm

Q: What about the “Minimum standing SBP” value ([2]; days 13–15, with sildenafil) of the same molecule?
A: 81–91 mmHg

Q: What about the “Increases in HR” value (healthy subjects; healthy subjects, vericiguat 5–15 mg over several days) of the same molecule?
A: 4–10 bpm

Q: What about the “Effect of co-administration of sildenafil on vericiguat pharmacokinetics” value ([4]; sildenafil 25–100 mg) of the same molecule?
A: did not affect

Q: And the “Time at which vericiguat Cmax values were reached post-administration” value ([4]; vericiguat 10 mg once daily, days 12–15)?
A: about 3 h

Q: What about the Half-life [3] of the same molecule?
A: 20 to 30 h

Q: What about the “Onset (time after intake)” value ([3]; intake with food as recommended) of the same molecule?
A: ~ 4 h

Q: And the “Time to achieve maximum plasma concentration (Cmax)” value ([3]; steady state, after intake)?
A: approximately 4 h

Q: And the “TEAEs of mild intensity” value ([5]; by treatment group, whole study)?
A: 81.3%

Q: What about the “Subjects with dyspepsia (TEAE)” value ([5]; days 0–12, vericiguat group) of the same molecule?
A: 25.0%

Q: What about the “Subjects with gastrointestinal disorders (TEAE)” value ([5]; days 0–12, vericiguat group) of the same molecule?
A: 31.3%

Q: And the “Subjects with head discomfort (TEAE)” value [5, 9]?
A: up to 13.3%

Q: And the “Subjects with headache (TEAE)” value [5, 9]?
A: up to 21.4%

Q: And the “Effects on ECG parameters, including the QT interval” value ([5]; in vivo)?
A: no relevant effects

Q: What about the “Subjects reporting at least one TEAE” value [5, 10] of the same molecule?
A: All subjects

Q: And the “Subjects with at least one sildenafil-related TEAE” value [5, 10]?
A: 87.5%

Q: What about the “Subjects with at least one vericiguat-related TEAE” value [5, 10] of the same molecule?
A: 62.5%

Q: What about the “Composite endpoint of death from cardiovascular causes or hospitalization for HF, hazard ratio” value [6] of the same molecule?
A: 0.90

Q: With COC(=O)N(C)c1c(N)nc(-c2nn(Cc3ccccc3F)c3ncccc23)nc1N [riociguat] as the molecule, how does the “Cmax at (time after intake)” value [3] read?
A: 1 to 1.5 h

Q: What about the Half-life [3] of the same molecule?
A: 7 to 12 h

Q: What about the “Standing SBP after dosing lower than with placebo” value [7] of the same molecule?
A: approximately 10 mmHg

From paper PMC9998565 (Clinical Pharmacokinetics, 2023)
